Reference: ChEMBL document CHEMBL3351653, “One-pot heterogeneous synthesis of Δ(3)-tetrahydrocannabinol analogues and xanthenes showing differential binding to CB(1) and CB(2) receptors” (Eur J Med Chem, 2014)

Assays:
[1] = target: Cannabinoid receptor 1 (Homo sapiens, UniProt P21554); assay: Displacement of [3H]CP55940 from human cannabinoid CB1 receptor expressed in CHO-K1 cells by liquid scintillation counting; format: cell-based
[2] = target: T1, Cannabinoid receptor 2 (Homo sapiens, UniProt P34972); assay: Displacement of [3H]CP55940 from human cannabinoid CB2 receptor expressed in CHO-K1 cells by liquid scintillation counting; format: cell-based
T1 sequence (P34972 whole entry): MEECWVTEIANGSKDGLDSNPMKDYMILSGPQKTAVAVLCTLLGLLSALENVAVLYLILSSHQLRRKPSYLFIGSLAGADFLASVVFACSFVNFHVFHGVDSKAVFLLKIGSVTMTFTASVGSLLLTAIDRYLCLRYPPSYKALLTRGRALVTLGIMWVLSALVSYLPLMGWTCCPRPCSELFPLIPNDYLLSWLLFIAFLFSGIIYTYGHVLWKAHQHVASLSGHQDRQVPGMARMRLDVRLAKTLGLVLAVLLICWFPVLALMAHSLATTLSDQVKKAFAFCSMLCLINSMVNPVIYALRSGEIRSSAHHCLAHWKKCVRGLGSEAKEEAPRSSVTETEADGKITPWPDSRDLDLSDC

[3] = target: T1, Cannabinoid receptor 2; assay: Partial agonist activity at human cannabinoid CB2 receptor expressed in CHO-K1 cells assessed as [S35]GTPgammaS binding by scintillation counting; format: functional, cell-based
Procedure, shortened: (§1)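 CB2 membranes held on ice with […] and 0.1 nM [35S]-GTPγS in buffer with 0.5% fatty-acid-free BSA. GF/B filtration, washing in ice-cold 50 mM Tris-HCl pH 7.4 with 0.1% BSA, then scintillation counting. Specific binding is signal minus the excess-GTPγS residual. Three independent experiments in triplicate.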

[4] = target: T1, Cannabinoid receptor 2; assay: Partial agonist activity at human cannabinoid CB2 receptor expressed in CHO-K1 cells assessed as [S35]GTPgammaS binding by scintillation counting relative to vehicle treated control; format: functional, cell-based
Procedure, shortened: as §1, with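 “BSA. Reaction started by adding compound, vehicle or CP55940.” for “BSA.”, “residual. Results given as % of vehicle control.” for “residual.”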

Cannabinoid receptor 1, sequence (P21554 whole entry): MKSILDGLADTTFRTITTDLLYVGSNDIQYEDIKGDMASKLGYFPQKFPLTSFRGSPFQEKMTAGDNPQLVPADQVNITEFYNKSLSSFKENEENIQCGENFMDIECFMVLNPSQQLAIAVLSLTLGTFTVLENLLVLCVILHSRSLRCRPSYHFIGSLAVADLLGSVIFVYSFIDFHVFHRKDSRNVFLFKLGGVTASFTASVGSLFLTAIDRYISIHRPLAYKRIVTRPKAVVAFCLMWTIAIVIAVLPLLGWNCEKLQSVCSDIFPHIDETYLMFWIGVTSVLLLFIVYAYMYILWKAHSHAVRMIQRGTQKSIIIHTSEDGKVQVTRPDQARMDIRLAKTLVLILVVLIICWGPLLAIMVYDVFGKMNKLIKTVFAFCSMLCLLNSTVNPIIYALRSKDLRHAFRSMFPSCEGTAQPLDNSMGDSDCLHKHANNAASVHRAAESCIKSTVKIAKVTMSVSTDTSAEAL

Row | Compound | Ki [1] [nM] | Ki [2] [nM] | EC50 [3] [nM] | Emax [4] [%]
1 | Cc1c(O)ccc2c1OC1=C(CC[C@@H](C)C1)C2(C)C | > 10000 | 1000 |  | 
2 | Cc1cc(O)c2c(c1)OC1=C(CC[C@@H](C)C1)C2(C)C | > 10000 | > 10000 |  | 
3 | Cc1cc(O)c2c(c1)OC(C)(C)C1=C2C[C@H](C)CC1 | 1000 | 660 |  | 
4 | CCc1cc2c(cc1O)OC(C)(C)C1=C2C[C@H](C)CC1 | > 10000 | > 10000 |  | 
5 | Cc1c(O)ccc2c1OC(C)(C)C1=C2C[C@H](C)CC1 | > 10000 | > 10000 |  | 
6 | C[C@@H]1CCC2=C(C1)Oc1cc(O)ccc1C2(C)C | > 10000 | 4200 |  | 
7 | CCc1cc2c(cc1O)OC1=C(CC[C@@H](C)C1)C2(C)C | > 10000 | 510 |  | 
8 | CCCCCc1cc(O)c2c(c1)OC1=C(CC[C@H](C)C1)C2(C)C | 2100 | 180 | 820 | 167
9 | C[C@@H]1CCC2=C(C1)c1ccc(O)cc1OC2(C)C | > 10000 | > 10000 |  | 
10 | CCCCCc1cc(O)c2c(c1)OC(C)(C)C1=C2C[C@@H](C)CC1 |  |  |  | 146
11 | CCCCCc1cc(O)c2c(c1)OC1=C(CC[C@@H](C)C1)C2(C)C | 1100 | 470 | 930 | 152
12 | CCCCCc1cc(O)c2c(c1)OC(C)(C)C1=C2C[C@H](C)CC1 |  |  |  | 133
